# From ChEMBL document CHEMBL1122413, “Chloralanyl and propargylglycyl dipeptides. Suicide substrate containing antibacterials” (1983)
# Where a SMILES comes first, the peptide text is derived from it. [ ]: non-standard residue; d: D form. Pra = C#CC[C@H](N)C(=O)O
# System: Escherichia coli
# Test: Minimum inhibitory concentration against Escherichia coli
# Format: functional
# Settings: not given
# Procedure, shortened: (§1)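 Agar dilution on defined peptide susceptibility medium with peptide in serial twofold dilutions. Strains subcultured on blood or chocolate agar. Inoculum from overnight culture in liquid peptide medium, diluted to approx 1×10^7 cfu/mL, applied by Steers replicator. Plates incubated overnight at 37 °C. MIC taken as lowest concentration permitting fewer than ten colonies at 16–18 h.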
row,SMILES,MIC [µg/mL]
1,C[C@@H](N)C(=O)N[C@H](C)C(=O)O.O=C(O)C(F)(F)F,> 100
2,C#CC[C@H](NC(=O)[C@@H](N)CC#C)C(=O)O.O=C(O)C(F)(F)F (H-[Pra]-[Pra]-OH),25
3,C#CC[C@H](NC(=O)[C@H](C)N)C(=O)O.O=C(O)C(F)(F)F,> 100
4,C#CC[C@H](NC(=O)[C@@H](N)CCl)C(=O)O.O=C(O)C(F)(F)F,3.12
5,C[C@@H](NC(=O)[C@H](N)CCl)C(=O)O.O=C(O)C(F)(F)F,> 100

# System: Klebsiella aerogenes
# Test: Minimum inhibitory concentration against Enterobacter aerogenes
# Format: functional
# Settings: not given
# Procedure, shortened: as §1
row,SMILES,MIC [µg/mL]
1,C[C@@H](N)C(=O)N[C@H](C)C(=O)O.O=C(O)C(F)(F)F,> 100
2,C#CC[C@H](NC(=O)[C@@H](N)CC#C)C(=O)O.O=C(O)C(F)(F)F (H-[Pra]-[Pra]-OH),> 100
3,C#CC[C@H](NC(=O)[C@H](C)N)C(=O)O.O=C(O)C(F)(F)F,> 100
4,C#CC[C@H](NC(=O)[C@@H](N)CCl)C(=O)O.O=C(O)C(F)(F)F,25
5,C[C@@H](NC(=O)[C@H](N)CCl)C(=O)O.O=C(O)C(F)(F)F,> 100

# System: Enterobacter cloacae
# Test: Minimum inhibitory concentration against Enterobacter cloacae
# Format: functional
# Settings: not given
# Procedure, shortened: as §1
row,SMILES,MIC [µg/mL]
1,C[C@@H](N)C(=O)N[C@H](C)C(=O)O.O=C(O)C(F)(F)F,> 100
2,C#CC[C@H](NC(=O)[C@@H](N)CC#C)C(=O)O.O=C(O)C(F)(F)F (H-[Pra]-[Pra]-OH),50
3,C#CC[C@H](NC(=O)[C@H](C)N)C(=O)O.O=C(O)C(F)(F)F,> 100
4,C#CC[C@H](NC(=O)[C@@H](N)CCl)C(=O)O.O=C(O)C(F)(F)F,25
5,C[C@@H](NC(=O)[C@H](N)CCl)C(=O)O.O=C(O)C(F)(F)F,> 100

# System: Haemophilus influenzae
# Test: Minimum inhibitory concentration against Hemophilus influenzae
# Format: functional
# Settings: not given
# Procedure, shortened: (§2)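 Agar dilution on defined peptide susceptibility medium with hemin (25 μg/mL), NAD (25 μg/mL) and Isovitalex (1%) added, peptide in serial twofold dilutions. Colonies from overnight chocolate or blood agar resuspended in liquid peptide medium to 10⁸ cfu/mL, applied by Steers replicator. Incubation overnight at 37 °C under 7% CO₂. MIC: lowest concentration giving fewer than ten colonies at 16–18 h.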
row,SMILES,MIC [µg/mL]
1,C[C@@H](N)C(=O)N[C@H](C)C(=O)O.O=C(O)C(F)(F)F,> 100
2,C#CC[C@H](NC(=O)[C@@H](N)CC#C)C(=O)O.O=C(O)C(F)(F)F (H-[Pra]-[Pra]-OH),> 100
3,C#CC[C@H](NC(=O)[C@H](C)N)C(=O)O.O=C(O)C(F)(F)F,> 100
4,C#CC[C@H](NC(=O)[C@@H](N)CCl)C(=O)O.O=C(O)C(F)(F)F,1.56
5,C[C@@H](NC(=O)[C@H](N)CCl)C(=O)O.O=C(O)C(F)(F)F,> 100

# System: Klebsiella pneumoniae
# Test: Minimum inhibitory concentration against Klebsiella pneumoniae
# Format: functional
# Settings: not given
# Procedure, shortened: as §1
row,SMILES,MIC [µg/mL]
1,C[C@@H](N)C(=O)N[C@H](C)C(=O)O.O=C(O)C(F)(F)F,> 100
2,C#CC[C@H](NC(=O)[C@@H](N)CC#C)C(=O)O.O=C(O)C(F)(F)F (H-[Pra]-[Pra]-OH),> 100
3,C#CC[C@H](NC(=O)[C@H](C)N)C(=O)O.O=C(O)C(F)(F)F,> 100
4,C#CC[C@H](NC(=O)[C@@H](N)CCl)C(=O)O.O=C(O)C(F)(F)F,> 100
5,C[C@@H](NC(=O)[C@H](N)CCl)C(=O)O.O=C(O)C(F)(F)F,> 100

# System: Morganella morganii
# Test: Minimum inhibitory concentration against Morganella morganii
# Format: functional
# Settings: not given
# Procedure, shortened: as §1
row,SMILES,MIC [µg/mL]
1,C[C@@H](N)C(=O)N[C@H](C)C(=O)O.O=C(O)C(F)(F)F,> 100
2,C#CC[C@H](NC(=O)[C@@H](N)CC#C)C(=O)O.O=C(O)C(F)(F)F (H-[Pra]-[Pra]-OH),> 100
3,C#CC[C@H](NC(=O)[C@H](C)N)C(=O)O.O=C(O)C(F)(F)F,> 100
4,C#CC[C@H](NC(=O)[C@@H](N)CCl)C(=O)O.O=C(O)C(F)(F)F,> 100
5,C[C@@H](NC(=O)[C@H](N)CCl)C(=O)O.O=C(O)C(F)(F)F,> 100

# System: Pseudomonas aeruginosa
# Test: Minimum inhibitory concentration against Pseudomonas aeruginosa
# Format: functional
# Settings: not given
# Procedure, shortened: as §1
row,SMILES,MIC [µg/mL]
1,C[C@@H](N)C(=O)N[C@H](C)C(=O)O.O=C(O)C(F)(F)F,> 100
2,C#CC[C@H](NC(=O)[C@@H](N)CC#C)C(=O)O.O=C(O)C(F)(F)F (H-[Pra]-[Pra]-OH),> 100
3,C#CC[C@H](NC(=O)[C@H](C)N)C(=O)O.O=C(O)C(F)(F)F,> 100
4,C#CC[C@H](NC(=O)[C@@H](N)CCl)C(=O)O.O=C(O)C(F)(F)F,> 100
5,C[C@@H](NC(=O)[C@H](N)CCl)C(=O)O.O=C(O)C(F)(F)F,> 100

# System: Proteus mirabilis
# Test: Minimum inhibitory concentration against Proteus mirabilis
# Format: functional
# Settings: not given
# Procedure, shortened: as §1
row,SMILES,MIC [µg/mL]
1,C[C@@H](N)C(=O)N[C@H](C)C(=O)O.O=C(O)C(F)(F)F,> 100
2,C#CC[C@H](NC(=O)[C@@H](N)CC#C)C(=O)O.O=C(O)C(F)(F)F (H-[Pra]-[Pra]-OH),> 100
3,C#CC[C@H](NC(=O)[C@H](C)N)C(=O)O.O=C(O)C(F)(F)F,> 100
4,C#CC[C@H](NC(=O)[C@@H](N)CCl)C(=O)O.O=C(O)C(F)(F)F,> 100
5,C[C@@H](NC(=O)[C@H](N)CCl)C(=O)O.O=C(O)C(F)(F)F,> 100

# System: Salmonella typhimurium
# Test: Minimum inhibitory concentration against Salmonella Typhimurium
# Format: functional, Salmonella enterica subsp. enterica serovar Typhimurium
# Settings: Salmonella enterica
# Procedure, shortened: as §1
row,SMILES,MIC [µg/mL]
1,C[C@@H](N)C(=O)N[C@H](C)C(=O)O.O=C(O)C(F)(F)F,> 100
2,C#CC[C@H](NC(=O)[C@@H](N)CC#C)C(=O)O.O=C(O)C(F)(F)F (H-[Pra]-[Pra]-OH),> 100
3,C#CC[C@H](NC(=O)[C@H](C)N)C(=O)O.O=C(O)C(F)(F)F,> 100
4,C#CC[C@H](NC(=O)[C@@H](N)CCl)C(=O)O.O=C(O)C(F)(F)F,> 100
5,C[C@@H](NC(=O)[C@H](N)CCl)C(=O)O.O=C(O)C(F)(F)F,> 100

# System: Serratia marcescens
# Test: Minimum inhibitory concentration against Serratia marcescens
# Format: functional
# Settings: not given
# Procedure, shortened: as §1
row,SMILES,MIC [µg/mL]
1,C[C@@H](N)C(=O)N[C@H](C)C(=O)O.O=C(O)C(F)(F)F,> 100
2,C#CC[C@H](NC(=O)[C@@H](N)CC#C)C(=O)O.O=C(O)C(F)(F)F (H-[Pra]-[Pra]-OH),> 100
3,C#CC[C@H](NC(=O)[C@H](C)N)C(=O)O.O=C(O)C(F)(F)F,> 100
4,C#CC[C@H](NC(=O)[C@@H](N)CCl)C(=O)O.O=C(O)C(F)(F)F,> 100
5,C[C@@H](NC(=O)[C@H](N)CCl)C(=O)O.O=C(O)C(F)(F)F,> 100

# System: Shigella flexneri
# Test: Minimum inhibitory concentration against Shigella flexneri
# Format: functional
# Settings: not given
# Procedure, shortened: as §1
row,SMILES,MIC [µg/mL]
1,C[C@@H](N)C(=O)N[C@H](C)C(=O)O.O=C(O)C(F)(F)F,> 100
2,C#CC[C@H](NC(=O)[C@@H](N)CC#C)C(=O)O.O=C(O)C(F)(F)F (H-[Pra]-[Pra]-OH),12.5
3,C#CC[C@H](NC(=O)[C@H](C)N)C(=O)O.O=C(O)C(F)(F)F,> 100
4,C#CC[C@H](NC(=O)[C@@H](N)CCl)C(=O)O.O=C(O)C(F)(F)F,3.12
5,C[C@@H](NC(=O)[C@H](N)CCl)C(=O)O.O=C(O)C(F)(F)F,> 100

# System: Staphylococcus epidermidis
# Test: Minimum inhibitory concentration against Staphylococcus epidermidis
# Format: functional
# Settings: not given
# Procedure, shortened: as §1
row,SMILES,MIC [µg/mL]
1,C[C@@H](N)C(=O)N[C@H](C)C(=O)O.O=C(O)C(F)(F)F,> 100
2,C#CC[C@H](NC(=O)[C@@H](N)CC#C)C(=O)O.O=C(O)C(F)(F)F (H-[Pra]-[Pra]-OH),0.78
3,C#CC[C@H](NC(=O)[C@H](C)N)C(=O)O.O=C(O)C(F)(F)F,1.56
4,C#CC[C@H](NC(=O)[C@@H](N)CCl)C(=O)O.O=C(O)C(F)(F)F,0.05
5,C[C@@H](NC(=O)[C@H](N)CCl)C(=O)O.O=C(O)C(F)(F)F,> 100

# System: Streptococcus agalactiae
# Test: Minimum inhibitory concentration against Streptococcus agalactiae
# Format: functional
# Settings: not given
# Procedure, shortened: as §2
row,SMILES,MIC [µg/mL]
1,C[C@@H](N)C(=O)N[C@H](C)C(=O)O.O=C(O)C(F)(F)F,> 100
2,C#CC[C@H](NC(=O)[C@@H](N)CC#C)C(=O)O.O=C(O)C(F)(F)F (H-[Pra]-[Pra]-OH),3.12
3,C#CC[C@H](NC(=O)[C@H](C)N)C(=O)O.O=C(O)C(F)(F)F,100
4,C#CC[C@H](NC(=O)[C@@H](N)CCl)C(=O)O.O=C(O)C(F)(F)F,0.39
5,C[C@@H](NC(=O)[C@H](N)CCl)C(=O)O.O=C(O)C(F)(F)F,> 100

# System: Staphylococcus aureus
# Test: Minimum inhibitory concentration against Staphylococcus aureus
# Format: functional
# Settings: not given
# Procedure, shortened: as §1
row,SMILES,MIC [µg/mL]
1,C[C@@H](N)C(=O)N[C@H](C)C(=O)O.O=C(O)C(F)(F)F,> 100
2,C#CC[C@H](NC(=O)[C@@H](N)CC#C)C(=O)O.O=C(O)C(F)(F)F (H-[Pra]-[Pra]-OH),3.12
3,C#CC[C@H](NC(=O)[C@H](C)N)C(=O)O.O=C(O)C(F)(F)F,> 100
4,C#CC[C@H](NC(=O)[C@@H](N)CCl)C(=O)O.O=C(O)C(F)(F)F,0.1
5,C[C@@H](NC(=O)[C@H](N)CCl)C(=O)O.O=C(O)C(F)(F)F,> 100

# System: Enterococcus faecalis
# Test: Minimum inhibitory concentration against Streptococcus faecalis
# Format: functional
# Settings: not given
# Procedure, shortened: as §1
row,SMILES,MIC [µg/mL]
1,C[C@@H](N)C(=O)N[C@H](C)C(=O)O.O=C(O)C(F)(F)F,> 100
2,C#CC[C@H](NC(=O)[C@@H](N)CC#C)C(=O)O.O=C(O)C(F)(F)F (H-[Pra]-[Pra]-OH),> 100
3,C#CC[C@H](NC(=O)[C@H](C)N)C(=O)O.O=C(O)C(F)(F)F,100
4,C#CC[C@H](NC(=O)[C@@H](N)CCl)C(=O)O.O=C(O)C(F)(F)F,3.12
5,C[C@@H](NC(=O)[C@H](N)CCl)C(=O)O.O=C(O)C(F)(F)F,> 100

# System: Streptococcus pyogenes
# Test: Minimum inhibitory concentration against Streptococcus pyogenes
# Format: functional
# Settings: not given
# Procedure, shortened: as §2
row,SMILES,MIC [µg/mL]
1,C[C@@H](N)C(=O)N[C@H](C)C(=O)O.O=C(O)C(F)(F)F,> 100
2,C#CC[C@H](NC(=O)[C@@H](N)CC#C)C(=O)O.O=C(O)C(F)(F)F (H-[Pra]-[Pra]-OH),> 100
3,C#CC[C@H](NC(=O)[C@H](C)N)C(=O)O.O=C(O)C(F)(F)F,> 100
4,C#CC[C@H](NC(=O)[C@@H](N)CCl)C(=O)O.O=C(O)C(F)(F)F,25
5,C[C@@H](NC(=O)[C@H](N)CCl)C(=O)O.O=C(O)C(F)(F)F,> 100
